The text below walks through data of ChEMBL document CHEMBL5385868, “Bifunctional carbazole derivatives for simultaneous therapy and fluorescence imaging in prion disease murine cell models” (Eur J Med Chem, 2023).

In series [1] the target is Major prion protein (Mus musculus) (UniProt P04925). The experiment in a line: Inhibition of full length recombinant mouse PrP (89 to 231 residues) expressed in Escherichia coli BL21 (DE3) cells to PrPSc conversion assessed as RML amplification at 10 uM.
Series [2] is described as follows: Cytotoxicity against RML infected mouse ScGT1 cells assessed as reduction in cell viability at 10 uM measured after 5 days by MTT assay relative to control. In kind it is toxicity, cell-based. The settings on record: scgt1, 120 h, time 5 day. In outline: (§1)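 MTT viability in RML-infected ScGT1 cells after 5 days exposure to 0.1, 1 or 10 µM compound, vehicle control. MTT 5 mg/mL in PBS for 3 h at 37 °C, 5% CO2; dissolved in DMSO/2-propanol (1:1), 30 min at room temperature, then plate read; triplicate.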

The nature of series [3]: Anti-prion activity against RML infected mouse ScGT1 cell assessed as PrPSc clearance level measured after 5 days by Western blot analysis. In kind it is functional, cell-based. The note with it: ScGT1, 120 h. In outline: (§2)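 RML-infected ScGT1 cells, confluent, split 1:10 and seeded in triplicate; compound (DMSO stock diluted in water) added to medium two days after seeding at 0.1, 1 or 10 µM, vehicle control; 5 days treatment. Lysates (1 mg/mL) digested with 20 µg/mL PK, 1 h, 37 °C, stopped with PMSF, ultracentrifuged; pellets blotted with anti-PrP Fab D18. PrPSc remaining expressed relative to untreated lysates.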

Series [4] is described as follows: Anti-prion activity against RML infected mouse ScGT1 cell lysate assessed as PrPSc residual level at 10 uM measured after 5 days by Western blot analysis relative to control. The class given is functional. The settings on record: time 5 day. The essentials:
as §2

The target in series [5] is Major prion protein (Mus musculus) (UniProt P04925). The experiment in a line: Inhibition of full length recombinant mouse PrP (89 to 231 residues) expressed in Escherichia coli BL21 (DE3) cells to PrPSc conversion assessed as RML amplification at 10 uM in presence of PMCA.
The nature of series [6]: Cytotoxicity against RML infected mouse ScGT1 cells assessed as reduction in cell viability at 1 uM measured after 5 days by MTT assay relative to control. In kind it is toxicity, cell-based. The settings on record: scgt1, 120 h, time 5 day. In outline: as §1
Series [7] addresses Major prion protein (Mus musculus) (UniProt P04925). The series is described as follows: Inhibition of full length recombinant mouse PrP (89 to 231 residues) expressed in Escherichia coli BL21 (DE3) cells to PrPSc conversion assessed as vCJD prion amplification at 10 uM.
Series [8] can be described thus: Anti-prion activity against 22L prion infected mouse ScGT1 cells assessed as reduction in PrPSc level measured after 5 days by Western blot analysis. The class given is functional, cell-based. The note with it: ScGT1, 120 h. In outline: (§3)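 22L-infected ScGT1 or ScN2a cells given compound in medium (vehicle ≤0.001% DMSO), triplicate. Lysates digested with 20 µg/mL PK for 1 h at 37 °C, stopped with PMSF, ultracentrifuged; PK-resistant PrP detected by Western blot with anti-PrP Fab D18 and HRP-conjugated secondary, ECL read-out.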

In series [9] the target is Major prion protein (Mus musculus) (UniProt P04925). The series is described as follows: Inhibition of full length recombinant mouse PrP (89 to 231 residues) expressed in Escherichia coli BL21 (DE3) cells to PrPSc conversion assessed as vCJD prion amplification at 10 uM in presence of PMCA. In outline: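 vCJD prions serially diluted 10^-5 to 10^-8 into 10% brain homogenate from Tg(MHu2M) mice expressing chimeric human-murine PrP, in conversion buffer with 0.05% digitonin. Substrate supplemented with PBS or 10 µM compound. PMCA: incubation at 37/40 °C with 40 s sonication pulses at 270–280 W.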

Series [10] concerns ScN2a. The experiment in a line: Anti-prion activity against 22L prion infected mouse ScN2a cells assessed as reduction in PrPSc level measured after 5 days by Western blot analysis. In kind it is functional, cell-based. The settings on record: 120 h. The essentials:
as §3

The target of series [11] is Major prion protein (Mus musculus) (UniProt P04925). The series is described as follows: Inhibition of full length recombinant mouse PrP (89 to 231 residues) expressed in Escherichia coli BL21 (DE3) cells to PrPSc conversion assessed as lag time for protein aggregation at 20 uM measured after 72 hrs by spectramax fluorescence microplate reader analysis.
Series [12] deals with N2a. The experiment in a line: Effect on N2a mouse cells assessed appearance of protein aggregates measured after 60 mins by fluorescence based confocal microscopy based analysis. The class given is functional, cell-based. In outline: (§4)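 N2a cells on coverslips at semi-confluence for 24 h, fixed in 4% paraformaldehyde, permeabilised with 0.2% Triton X-100, denatured with 6 M GdnHCl for 10 min, blocked with 1% BSA, then stained with 0.025% compound for 60 min. Anti-PrP mAb W226 as counterstain, DAPI for nuclei; confocal imaging with FITC/TRITC filters.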

Series [13] has as its system GT1. The series is described as follows: Anti-prion activity against mouse GT1 cells assessed as reduction in PrPSc level at 0.1 to 10 uM measured after 5 days by Western blot analysis. The class given is functional, cell-based. The note with it: dose 0.1-10 µM, time 5.0 day.
Series [14] addresses Major prion protein (Mus musculus) (UniProt P04925). The series is described as follows: Inhibition of full length recombinant mouse PrP (89 to 231 residues) expressed in Escherichia coli BL21 (DE3) cells to PrPSc conversion assessed as lag time for protein aggregation at 4 uM measured after 72 hrs by spectramax fluorescence microplate reader analysis.
Series [15] in a line: Anti-prion activity against RML infected mouse ScGT1 cell lysate assessed as PrPSc residual level at 1 uM measured after 5 days by Western blot analysis relative to control. The class given is functional. The note with it: time 5 day. The essentials:
as §2

Series [16] concerns the target Major prion protein (Mus musculus) (UniProt P04925). The experiment in a line: Inhibition of full length recombinant mouse PrP (89 to 231 residues) expressed in Escherichia coli BL21 (DE3) cells to PrPSc conversion assessed as lag time for protein aggregation at 40 uM measured after 72 hrs by spectramax fluorescence microplate reader analysis.
A short description of series [17]: Anti-prion activity against RML infected mouse ScGT1 cells assessed as reduction in PrPSc level measured after 5 days by Western blot analysis. The class given is functional, cell-based. The settings on record: ScGT1, 120 h. The essentials: as §2
A short description of series [18]: Anti-prion activity against RML infected mouse ScGT1 cell lysate assessed as PrPSc residual level at 0.1 uM measured after 5 days by Western blot analysis relative to control. The class given is functional. The settings on record: time 5 day. In outline: as §2
Series [19] relates to N2a. The series is described as follows: Effect on N2a mouse cells assessed appearance of protein clusters measured after 60 mins by fluorescence based confocal microscopy based analysis. In kind it is functional, cell-based. The essentials:
as §4

Series [20] is described as follows: Cytotoxicity against RML infected mouse ScGT1 cells assessed as reduction in cell viability at 0.1 uM measured after 5 days by MTT assay relative to control. The settings on record: scgt1, 120 h, time 5 day. The class given is toxicity, cell-based. In outline:
as §1

Series [21] is described as follows: (§5) Anti-prion activity against RML infected mouse ScGT1 cells assessed as inhibition of PrPSc formation measured after 5 days by Western blot analysis. In kind it is functional. The settings on record: dose 0.1-10 µM; time 5 day. The essentials:
as §2

Series [22] concerns ScGT1. The series is described as §5. The class given is functional. The settings on record: dose 0.1-10 µM, time 5.0 day. The essentials:
as §2

Activity calls are given as the source filed them. The rule behind the calls is not given here.

Sequence of Major prion protein (Mus musculus) (P04925 whole entry, the tested form may be a part): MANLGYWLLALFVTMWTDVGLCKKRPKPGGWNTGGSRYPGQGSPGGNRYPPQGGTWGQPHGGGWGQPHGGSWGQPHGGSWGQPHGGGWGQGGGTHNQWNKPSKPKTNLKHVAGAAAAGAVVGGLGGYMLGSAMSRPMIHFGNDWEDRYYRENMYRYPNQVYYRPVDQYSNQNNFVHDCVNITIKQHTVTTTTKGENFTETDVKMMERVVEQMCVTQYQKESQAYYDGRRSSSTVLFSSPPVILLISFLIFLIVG

For the molecule `CN(C)CC(=O)Nc1ccc2[nH]c3ccc(NC(=O)CN(C)C)cc3c2c1`, the inhibition result in series [1], in series [7] and in series [9] was “inactive” each time. The Activity came out at 95% in series [2], 17% in series [4], 47% in series [15] and 130% in series [18]. The EC50 in [3] amounted to 6.6 µM; in [8] it was 33.5 µM; in series [10] it was 7.3 µM; in [17], 1.35 µM. Further, the inhibition result in [5] is “Active”. Moreover, the “Cell viability (% of control)” value in series [6] is on record as 99%. Further, the figures for the TIME in series [11], in [14] and in series [16] were 5 h, 21.5 h and 9.5 h, respectively. The result in [12] was Active. The result in series [13] and in [19] was inactive. Besides, in series [20], the “Cell viability relative to control” value is 111%.

`O=C(CN1CCCC1)Nc1ccc2[nH]c3ccc(NC(=O)CN4CCCC4)cc3c2c1`: the Activity in [2] is 71%; in [4] it was 27%; in [15], 103%; in series [21] it was 7.4 µM; in series [22], “Dose-Dependent Effect”; in series [18], 148%. The “Cell viability (% of control)” value in series [6] is 85%. The “Cell viability relative to control” value in series [20] turned out to be 118%.

As for `CC(C)N(CC(=O)Nc1ccc2[nH]c3ccc(NC(=O)CN(C(C)C)C(C)C)cc3c2c1)C(C)C`, the Activity was 61% in series [2], 24% in [4], 39% in series [15] and 73% in series [18]. Besides, the “Cell viability (% of control)” value in series [6] came to 75%. In addition, the “Cell viability relative to control” value in series [20] came to 92%.

`O=C(CN1CCCC1)Nc1ccc(Cc2ccc(NC(=O)CN3CCCC3)cc2)cc1`: the Activity in series [2] stood at 50%; in [4], 13%; in series [15] it was 103%; in series [21], 7.8 µM; in series [18], 127%. The EC50 in series [3] was found to be 2.5 µM. For the same molecule, the “Cell viability (% of control)” value in series [6] came out at 69%. Also, in [13], the outcome was inactive. Moreover, the “Cell viability relative to control” value in [20] is on record as 85%.

Regarding `O=C(Cn1ccnc1)Nc1ccc2[nH]c3ccc(NC(=O)Cn4ccnc4)cc3c2c1`, the Activity in [2] is given as 77%; in series [4] it was 74%; in [15], 98%; in series [18] it was 120%. Also, the “Cell viability (% of control)” value in series [6] was 89%. Besides, the “Cell viability relative to control” value in [20] came out at 100%.

Turning to `CN1CCN(CC(=O)Nc2ccc3[nH]c4ccc(NC(=O)CN5CCN(C)CC5)cc4c3c2)CC1`, the Activity in series [2] is listed as 47%; in series [4], 28%; in series [15], 46%; in series [18], 85%. In series [6], the “Cell viability (% of control)” value amounted to 70%. Besides, the “Cell viability relative to control” value in series [20] was 99%.

For the molecule `O=C(CN1CCN(c2ccccc2)CC1)Nc1ccc2[nH]c3ccc(NC(=O)CN4CCN(c5ccccc5)CC4)cc3c2c1`, the Activity in series [2] is 63%; in series [4] it was 134%; in [15], 136%; in [18], 124%. The “Cell viability (% of control)” value in series [6] was 73%. For the same molecule, the “Cell viability relative to control” value in [20] stood at 71%.

Take `O=C(CN1CCCCC1)Nc1ccc2[nH]c3ccc(NC(=O)CN4CCCCC4)cc3c2c1`: the Activity in series [2] came out at 69%; in [4] it was 44%; in [15], 105%; in series [18], 109%. Besides, the “Cell viability (% of control)” value in series [6] was 76%. In addition, in series [20], the “Cell viability relative to control” value was 81%.

In the case of `CCN(CC)CC(=O)Nc1ccc2[nH]c3ccc(NC(=O)CN(CC)CC)cc3c2c1`, the Activity in series [2] is reported as 103%; in series [4], 31%; in series [15], 57%; in series [18] it was 84%. The EC50 amounted to 8 µM in [3] and 2.25 µM in series [17]. The “Cell viability (% of control)” value in series [6] is reported as 99%. In addition, the result in [13] was inactive. Also, in series [20], the “Cell viability relative to control” value turned out to be 108%.

In the case of `O=C(CN1CCCC1)Nc1ccc2[nH]c3ccccc3c2c1`, the Activity was determined as 29% in series [2], 26% in series [4], 75% in series [15] and 78% in [18]. In series [6], the “Cell viability (% of control)” value was 72%. Moreover, in series [20], the “Cell viability relative to control” value is given as 83%.

On to `O=C(CN1CCOCC1)Nc1ccc2[nH]c3ccc(NC(=O)CN4CCOCC4)cc3c2c1`, for which the Activity in [2] was 84%; in [4] it was 59%; in [15], 102%; in series [18] it was 96%. The “Cell viability (% of control)” value in series [6] is given as 86%. In series [20], the “Cell viability relative to control” value is 101%.
